From ChEMBL document CHEMBL1138494, “Human glucagon receptor antagonists with thiazole cores. A novel series with superior pharmacokinetic properties” (J Med Chem, 2009)
The source made the active and inactive calls. The rule behind the calls is not given here.

Columns and labels:
[1] = Tmax in fasted Beagle dog at 0.25 mg/kg, iv and 0.5 mg/kg, po; type: ADME, organism-based, Canis lupus familiaris; conditions: in vivo
Summary of the method: (§1)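 Plasma concentration–time profiles were recorded after separate intravenous and peroral dosing at the per-compound doses listed. T_max is reported in min alongside C_max (ng/mL), intravenous half-life and clearance ((mL/min)/kg).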

[2] = Tmax in fasted Sprague-Dawley rat at 1.59 mg/kg, iv and 3.20 mg/kg, po by HTLC-MS/MS analysis; type: ADME, organism-based; conditions: in vivo, 3.2 mg/kg; summary of the method: as §1
Hepatocyte [3] = assay: Inhibition of glucagon-stimulated glucose production in human primary hepatocytes preincubated for 10 mins before glucagon addition by NADH-linked hexokinase assay; type: functional, cell-based
Summary of the method: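 Cultured primary human hepatocytes were preincubated with compound for 10 min, then glycogenolysis was induced with 5 nM glucagon for 60 min. Glucose in the medium was measured against basal glycogenolysis. Albumin was present in the assay medium. IC50 was calculated from four experiments, mean ± SEM.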

[4] = target: T1, Gastric inhibitory polypeptide receptor (Homo sapiens, UniProt P48546); assay: Displacement of [125I]porcine GIP from human recombinant GIPR receptor expressed in BHK cells by scintillation proximity assay; type: cell-based
T1 sequence (P48546 whole entry): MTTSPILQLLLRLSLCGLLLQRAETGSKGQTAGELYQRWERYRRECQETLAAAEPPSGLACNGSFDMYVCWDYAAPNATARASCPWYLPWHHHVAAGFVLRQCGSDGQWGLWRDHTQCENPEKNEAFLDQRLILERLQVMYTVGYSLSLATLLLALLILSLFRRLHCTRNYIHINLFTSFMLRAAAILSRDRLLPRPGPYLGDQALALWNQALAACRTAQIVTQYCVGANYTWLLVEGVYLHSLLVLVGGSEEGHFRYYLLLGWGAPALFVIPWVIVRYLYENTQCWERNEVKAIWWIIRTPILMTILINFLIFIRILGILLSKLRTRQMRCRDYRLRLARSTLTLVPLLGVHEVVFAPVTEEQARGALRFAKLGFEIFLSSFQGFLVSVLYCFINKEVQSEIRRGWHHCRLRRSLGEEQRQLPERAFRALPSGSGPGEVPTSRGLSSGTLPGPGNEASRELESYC

[5] = Binding affinity to glucagon receptor in pig liver membrane by membrane filter assay; type: cell membranes, Sus scrofa
[6] = Clearance in fasted Sprague-Dawley rat at 1.59 mg/kg, iv and 3.20 mg/kg, po by HTLC-MS/MS analysis; type: ADME, organism-based; conditions: in vivo
Summary of the method: (§2)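 Rats were dosed intravenously and perorally in separate arms, and plasma concentration-time profiles were obtained. Half-life was taken from the iv arm. Clearance, oral bioavailability, Cmax and Tmax were derived from the profiles.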

Glucagon receptor [7] = target: T2, Glucagon receptor (Homo sapiens, UniProt P47871); assay: Displacement of [125I]porcine glucagon from human recombinant glucagon receptor expressed in BHK cells by scintillation proximity assay; type: cell-based
Hepatocyte [8] = assay: Inhibition of glucagon-stimulated glucose production in rat primary hepatocytes; type: functional, cell-based
[9] = Half life in fasted Beagle dog at 0.25 mg/kg, iv; type: ADME, organism-based, Canis lupus familiaris; parameters: dose 0.25 mg/kg, route intravenous; conditions: in vivo
Summary of the method: (§3)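 Dogs were dosed at 0.25 mg/kg iv and 0.5 mg/kg po, and plasma concentration was followed over time. Half-life came from the iv arm; clearance, Cmax and Tmax were also derived.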

Glucagon receptor [10] = target: Glucagon receptor (Mus musculus, UniProt Q61606); assay: Binding affinity to glucagon receptor in mouse liver membrane by membrane filter assay; type: cell membranes
[11] = Half life in fasted Sprague-Dawley rat plasma at 1.59 mg/kg, iv by HTLC-MS/MS analysis; type: ADME, organism-based; parameters: dose 1.59 mg/kg, route intravenous; summary of the method: as §2
Homo sapiens [12] = species: Homo sapiens; assay: Selectivity for human recombinant glucagon receptor over human GLP1R
[13] = Binding affinity to glucagon receptor in dog liver membrane by membrane filter assay; type: cell membranes, Canis lupus familiaris
[14] = Binding affinity to glucagon receptor in monkey liver membrane by membrane filter assay; type: cell membranes, Macaca mulatta
[15] = Oral bioavailability in fasted Sprague-Dawley rat at 3.20 mg/kg by HTLC-MS/MS analysis; type: ADME, organism-based; conditions: in vivo, 3.2 mg/kg
Summary of the method: (§4)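 Separate intravenous and peroral dosing arms per compound, with plasma concentration followed against time. Oral bioavailability (F_po) is reported per compound together with the intravenous half-life and clearance. The dose used for each arm is listed per compound.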

[16] = Cmax in fasted Beagle dog at 0.25 mg/kg, iv and 0.5 mg/kg, po; type: ADME, organism-based, Canis lupus familiaris; conditions: in vivo; summary of the method: as §3
Glucagon receptor [17] = target: Glucagon receptor (Rattus norvegicus, UniProt P30082); assay: Binding affinity to glucagon receptor in rat liver membrane by membrane filter assay; type: cell membranes
Glucagon receptor [18] = target: T2, Glucagon receptor; assay: Binding affinity to human recombinant glucagon receptor expressed in BHK cells by membrane filter assay; type: cell-based
[19] = Binding affinity to glucagon receptor in rabbit liver membrane by membrane filter assay; type: cell membranes, Oryctolagus cuniculus
[20] = Oral bioavailability in fasted Beagle dog at 0.5 mg/kg; type: ADME, organism-based, Canis lupus familiaris; conditions: in vivo; summary of the method: as §4
[21] = Cmax in fasted Sprague-Dawley rat at 1.59 mg/kg, iv and 3.20 mg/kg, po by HTLC-MS/MS analysis; type: ADME, organism-based; conditions: in vivo, 3.2 mg/kg; summary of the method: as §2
[22] = Clearance in fasted Beagle dog at 0.25 mg/kg, iv and 0.5 mg/kg, po; type: ADME, organism-based, Canis lupus familiaris; conditions: in vivo; summary of the method: as §3
[23] = target: T1, Gastric inhibitory polypeptide receptor; assay: Binding affinity to human recombinant GIPR expressed in BHK cells by membrane filter assay; type: cell-based
Homo sapiens [24] = species: Homo sapiens; assay: Selectivity ratio of IC50 for human recombinant glucagon receptor to IC50 for human recombinant GIPR
Summary of the method: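 Competition binding of compounds to recombinant human glucagon and GIP receptors on BHK cell membranes, run in parallel as a scintillation proximity assay and, for selected compounds, as a membrane filtration assay.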

[25] = Clearance in fasted Sprague-Dawley rat at 1.49 mg/kg, iv and 3.19 mg/kg, po; type: ADME, organism-based; conditions: in vivo; summary of the method: as §2
[26] = Cmax in fasted Sprague-Dawley rat at 1.49 mg/kg, iv and 3.19 mg/kg, po; type: ADME, organism-based; conditions: in vivo; summary of the method: as §2
[27] = Half life in fasted Sprague-Dawley rat plasma at 1.49 mg/kg, iv by HTLC-MS/MS analysis; type: ADME, organism-based; parameters: dose 1.49 mg/kg, route intravenous; summary of the method: as §2
[28] = Oral bioavailability in fasted Sprague-Dawley rat at 3.19 mg/kg by HTLC-MS/MS analysis; type: ADME, organism-based; conditions: in vivo; summary of the method: as §4
[29] = Tmax in fasted Sprague-Dawley rat at 1.49 mg/kg, iv and 3.19 mg/kg, po; type: ADME, organism-based; conditions: in vivo; summary of the method: as §1
[30] = Tmax in fasted Sprague-Dawley rat at 1.1 mg/kg, iv and 2.1 mg/kg, po by HTLC-MS/MS analysis; type: ADME, organism-based; conditions: in vivo; summary of the method: as §1
[31] = Cmax in fasted Sprague-Dawley rat at 1.1 mg/kg, iv and 2.1 mg/kg, po by HTLC-MS/MS analysis; type: ADME, organism-based; conditions: in vivo; summary of the method: as §2
[32] = Clearance in fasted Sprague-Dawley rat at 1.1 mg/kg, iv and 2.1 mg/kg, po by HTLC-MS/MS analysis; type: ADME, organism-based; conditions: in vivo; summary of the method: as §2
[33] = Half life in fasted Sprague-Dawley rat plasma at 1.1 mg/kg, iv by HTLC-MS/MS analysis; type: ADME, organism-based; parameters: dose 1.1 mg/kg, route intravenous; summary of the method: as §2
[34] = Oral bioavailability in fasted Sprague-Dawley rat at 2.1 mg/kg by HTLC-MS/MS analysis; type: ADME, organism-based; conditions: in vivo; summary of the method: as §4
[35] = Cmax in fasted Sprague-Dawley rat at 1.62 mg/kg, iv and 3.25 mg/kg, po by HTLC-MS/MS analysis; type: ADME, organism-based; conditions: in vivo; summary of the method: as §2
[36] = Tmax in fasted Sprague-Dawley rat at 1.62 mg/kg, iv and 3.25 mg/kg, po by HTLC-MS/MS analysis; type: ADME, organism-based; conditions: in vivo; summary of the method: as §1
[37] = Clearance in fasted Sprague-Dawley rat at 1.62 mg/kg, iv and 3.25 mg/kg, po by HTLC-MS/MS analysis; type: ADME, organism-based; conditions: in vivo; summary of the method: as §2
[38] = Half life in fasted Sprague-Dawley rat plasma at 1.62 mg/kg, iv by HTLC-MS/MS analysis; type: ADME, organism-based; parameters: dose 1.62 mg/kg, route intravenous; summary of the method: as §2
[39] = Oral bioavailability in fasted Sprague-Dawley rat at 3.25 mg/kg by HTLC-MS/MS analysis; type: ADME, organism-based; conditions: in vivo; summary of the method: as §4

Chain of Glucagon receptor (Mus musculus, UniProt Q61606) (Q61606 whole entry): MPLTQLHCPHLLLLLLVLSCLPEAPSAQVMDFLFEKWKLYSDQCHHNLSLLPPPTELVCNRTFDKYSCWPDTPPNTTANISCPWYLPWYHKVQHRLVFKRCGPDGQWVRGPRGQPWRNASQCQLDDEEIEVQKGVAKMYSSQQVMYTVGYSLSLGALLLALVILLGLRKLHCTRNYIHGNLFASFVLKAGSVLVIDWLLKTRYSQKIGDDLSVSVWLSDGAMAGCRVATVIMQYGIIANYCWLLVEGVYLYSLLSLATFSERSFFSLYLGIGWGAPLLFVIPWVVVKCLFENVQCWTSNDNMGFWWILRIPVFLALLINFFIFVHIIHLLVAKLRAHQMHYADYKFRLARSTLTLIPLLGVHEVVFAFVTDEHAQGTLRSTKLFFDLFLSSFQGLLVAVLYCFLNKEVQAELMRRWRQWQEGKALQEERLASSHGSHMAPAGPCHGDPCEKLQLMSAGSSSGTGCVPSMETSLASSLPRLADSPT
T2 sequence (P47871 whole entry): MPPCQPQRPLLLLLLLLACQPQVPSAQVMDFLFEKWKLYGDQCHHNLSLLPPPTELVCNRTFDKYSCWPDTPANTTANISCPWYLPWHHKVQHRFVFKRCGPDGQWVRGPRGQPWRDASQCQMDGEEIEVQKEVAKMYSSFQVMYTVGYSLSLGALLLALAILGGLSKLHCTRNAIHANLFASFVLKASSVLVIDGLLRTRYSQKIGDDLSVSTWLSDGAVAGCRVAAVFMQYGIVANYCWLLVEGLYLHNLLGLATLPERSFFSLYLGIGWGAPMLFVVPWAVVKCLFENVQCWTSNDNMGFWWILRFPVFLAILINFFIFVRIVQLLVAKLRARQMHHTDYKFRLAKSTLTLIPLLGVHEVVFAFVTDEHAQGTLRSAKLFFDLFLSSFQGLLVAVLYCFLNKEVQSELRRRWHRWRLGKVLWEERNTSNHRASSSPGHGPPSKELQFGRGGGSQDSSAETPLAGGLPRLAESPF
Chain of Glucagon receptor (Rattus norvegicus, UniProt P30082) (P30082 whole entry): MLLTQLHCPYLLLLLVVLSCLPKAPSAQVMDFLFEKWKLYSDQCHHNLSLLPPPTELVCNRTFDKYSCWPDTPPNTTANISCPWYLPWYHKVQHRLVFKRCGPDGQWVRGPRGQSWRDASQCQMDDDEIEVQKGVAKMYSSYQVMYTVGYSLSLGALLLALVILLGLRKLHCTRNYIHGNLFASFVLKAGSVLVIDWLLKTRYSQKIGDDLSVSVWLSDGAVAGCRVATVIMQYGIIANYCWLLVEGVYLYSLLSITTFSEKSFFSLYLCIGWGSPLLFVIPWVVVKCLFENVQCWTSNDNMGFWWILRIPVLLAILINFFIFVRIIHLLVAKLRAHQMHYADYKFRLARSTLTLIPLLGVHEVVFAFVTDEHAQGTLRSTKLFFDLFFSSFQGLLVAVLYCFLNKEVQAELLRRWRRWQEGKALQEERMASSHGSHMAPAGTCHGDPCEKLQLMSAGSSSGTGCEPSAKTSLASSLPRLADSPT

SMILES | Tmax [1] [h] | IC50 (Hepatocyte [3]) [nM] | IC50 [4] [nM] | IC50 [5] [nM] | IC50 (Glucagon receptor [7]) [nM] | inhibition (Hepatocyte [8]) | half-life [9] [h] | IC50 (Glucagon receptor [10]) [nM] | fold change (FC) (Homo sapiens [12]) | IC50 [13] [nM] | IC50 [14] [nM] | Cmax [16] [ng/mL] | IC50 (Glucagon receptor [17]) [nM] | IC50 (Glucagon receptor [18]) [nM] | bioavailability [20] [%] | clearance [22] [mL/min/kg] | IC50 [23] [nM] | fold change (FC) (Homo sapiens [24]) | also measured
O=C(O)CCNC(=O)c1ccc(CN(c2ccc(Cl)cc2)c2nc(-c3ccc(OC(F)(F)F)cc3)cs2)cc1 | 1.5 | 2800 | 869 | 5700 | 82 | inactive | 1.1 | 418 | > 50 | 78 | 60 | 554 | 1700 | 53 | 71 | 4.64 | 460 | 5 | Tmax [2]: 1 h; clearance [6]: 6 mL/min/kg; half-life [11]: 1.52 h; bioavailability [15]: 16%; IC50 [19]: 1200 nM; Cmax [21]: 521 ng/mL
O=C(O)CCNC(=O)c1ccc(CN(c2ccc(OC(F)(F)F)cc2)c2nc(-c3ccc(C(F)(F)F)cc3)cs2)cc1 | 1.47 | 3600 | 833 | 5300 | 92 | inactive | 3.92 | 552 | > 50 | 96 | 72 | 1000 | 2000 | 51 | 55 | 0.78 | 480 | 5 | clearance [25]: 2 mL/min/kg; Cmax [26]: 638 ng/mL; half-life [27]: 7.57 h; bioavailability [28]: 29%; Tmax [29]: > 6 h
O=C(O)CCNC(=O)c1ccc(CN(c2ccc3c(c2)Cc2ccccc2-3)c2nc(-c3ccc(OC(F)(F)F)cc3)cs2)cc1 | – | 700 | 488 | – | 50 | inactive | – | 218 | > 50 | – | 62 | – | 1800 | 59 | – | – | 290 | 5 | Tmax [30]: 5 h; Cmax [31]: 471 ng/mL; clearance [32]: 5 mL/min/kg; half-life [33]: 2.47 h; bioavailability [34]: 12%
O=C(O)CCNC(=O)c1ccc(CN(c2ccc3c(c2)CCCC3)c2nc(-c3ccc(C(F)(F)F)cc3)cs2)cc1 | – | – | 564 | – | 77 | – | – | – | > 50 | – | 3 | – | – | 48 | – | – | 390 | 5 | Cmax [35]: 615 ng/mL; Tmax [36]: 1.5 h; clearance [37]: 7 mL/min/kg; half-life [38]: 1.23 h; bioavailability [39]: 27%
